The source made the active and inactive calls. The rule behind the calls is not given here.
Key:
[1] = molecular target: T1, Mineralocorticoid receptor (Rattus norvegicus) (UniProt P22199); experiment: Relative binding affinity to the rat mineralocorticoid receptor determined in rat renal cytosol using [3]Ald as ligand
T1 sequence (whole entry): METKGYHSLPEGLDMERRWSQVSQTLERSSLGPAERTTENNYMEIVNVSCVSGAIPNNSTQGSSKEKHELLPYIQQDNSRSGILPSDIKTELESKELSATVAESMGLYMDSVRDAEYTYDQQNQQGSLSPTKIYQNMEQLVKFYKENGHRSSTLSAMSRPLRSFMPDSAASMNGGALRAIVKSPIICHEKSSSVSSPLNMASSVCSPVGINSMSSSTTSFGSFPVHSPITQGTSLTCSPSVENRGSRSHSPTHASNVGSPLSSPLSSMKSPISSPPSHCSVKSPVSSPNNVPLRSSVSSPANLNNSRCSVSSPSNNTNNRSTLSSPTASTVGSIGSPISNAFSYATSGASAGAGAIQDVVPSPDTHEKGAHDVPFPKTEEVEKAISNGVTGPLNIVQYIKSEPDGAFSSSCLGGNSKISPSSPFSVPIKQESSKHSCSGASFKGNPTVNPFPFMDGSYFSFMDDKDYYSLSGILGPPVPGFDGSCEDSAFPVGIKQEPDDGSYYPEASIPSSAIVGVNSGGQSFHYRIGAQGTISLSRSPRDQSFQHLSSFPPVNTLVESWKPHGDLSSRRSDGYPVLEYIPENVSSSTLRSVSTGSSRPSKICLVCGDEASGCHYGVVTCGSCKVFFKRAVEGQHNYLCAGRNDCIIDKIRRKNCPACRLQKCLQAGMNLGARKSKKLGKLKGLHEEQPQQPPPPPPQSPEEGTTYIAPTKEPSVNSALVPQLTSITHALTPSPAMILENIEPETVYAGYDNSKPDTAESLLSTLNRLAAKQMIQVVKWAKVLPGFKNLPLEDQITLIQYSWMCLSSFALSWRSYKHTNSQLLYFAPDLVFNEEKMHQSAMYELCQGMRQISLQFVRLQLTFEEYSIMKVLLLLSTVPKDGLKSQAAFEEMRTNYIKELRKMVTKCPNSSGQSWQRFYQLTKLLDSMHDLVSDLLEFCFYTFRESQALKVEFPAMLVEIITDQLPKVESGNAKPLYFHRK
Procedure, shortened: (§1)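 Renal cytosol came from male Sprague-Dawley rats (4-8 weeks) adrenalectomized bilaterally 1 or 2 days earlier. It was incubated with various competitor concentrations and about 1 nM [3H]Ald for 42-48 h at 0 °C or 100-120 min at 25 °C. Bound and free steroid were separated by DCC.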

[2] = molecular target: T1, Mineralocorticoid receptor (Rattus norvegicus); experiment: Antagonist activity against Mineralocorticoid receptor after subcutaneous administration in Male Sprague Dawley rats; (+) =positive; format: functional, organism-based; conditions: filed as antagonist
Procedure, shortened: (§2)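 Male rats were bilaterally adrenalectomized (bioassay modified from Kagawa). Ald (1 µg/kg) was given sc, immediately followed by test compound in sesame oil sc or orally. Urine was collected from 2 to 6 h after steroid. Potency came from the urinary Na/K ratio of sample versus control, with 95% confidence limits.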

[3] = molecular target: T1, Mineralocorticoid receptor (Rattus norvegicus); experiment: Antagonist activity against Mineralocorticoid receptor was determined after subcutaneous administration in Male Sprague Dawley rats; format: functional, organism-based; procedure, shortened: as §2
[4] = molecular target: T1, Mineralocorticoid receptor (Rattus norvegicus); experiment: Antagonist activity against Mineralocorticoid receptor after oral administration in Male Sprague Dawley rats; (+) =positive; format: functional, organism-based; conditions: filed as antagonist; procedure, shortened: as §2
[5] = molecular target: T1, Mineralocorticoid receptor (Rattus norvegicus); experiment: Relative binding affinity against mineralocorticoid receptor determined in rat renal cytosol using [3]Ald as ligand; procedure, shortened: as §1
Rattus norvegicus = organism: Rattus norvegicus; experiment: Displacement of [3H]promegestone from progestin receptor of rat uterine cytosol at 0 degree Centigrade
Procedure, shortened: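 Uteri from estradiol-primed rats supplied the cytosol. It was incubated with various competitor concentrations and about 1 nM [3H]promegestone for 16-20 h at 0 °C. Bound and free steroid were separated by DCC. RBA (progesterone = 100%) = 100 × ratio of the 50%-inhibition concentrations of standard and competitor.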

[6] = molecular target: T1, Mineralocorticoid receptor (Rattus norvegicus); experiment: Displacement of [3]Aldosterone from mineralocorticoid receptor of rat renal cytosol at 0 degree Centigrade; procedure, shortened: as §1
[7] = molecular target: T2, Progesterone receptor (Rattus norvegicus) (UniProt Q63449); experiment: Relative binding affinity against progesterone receptor determined in rat […] cytosol using [3H]DHT as ligand
T2 sequence (whole entry): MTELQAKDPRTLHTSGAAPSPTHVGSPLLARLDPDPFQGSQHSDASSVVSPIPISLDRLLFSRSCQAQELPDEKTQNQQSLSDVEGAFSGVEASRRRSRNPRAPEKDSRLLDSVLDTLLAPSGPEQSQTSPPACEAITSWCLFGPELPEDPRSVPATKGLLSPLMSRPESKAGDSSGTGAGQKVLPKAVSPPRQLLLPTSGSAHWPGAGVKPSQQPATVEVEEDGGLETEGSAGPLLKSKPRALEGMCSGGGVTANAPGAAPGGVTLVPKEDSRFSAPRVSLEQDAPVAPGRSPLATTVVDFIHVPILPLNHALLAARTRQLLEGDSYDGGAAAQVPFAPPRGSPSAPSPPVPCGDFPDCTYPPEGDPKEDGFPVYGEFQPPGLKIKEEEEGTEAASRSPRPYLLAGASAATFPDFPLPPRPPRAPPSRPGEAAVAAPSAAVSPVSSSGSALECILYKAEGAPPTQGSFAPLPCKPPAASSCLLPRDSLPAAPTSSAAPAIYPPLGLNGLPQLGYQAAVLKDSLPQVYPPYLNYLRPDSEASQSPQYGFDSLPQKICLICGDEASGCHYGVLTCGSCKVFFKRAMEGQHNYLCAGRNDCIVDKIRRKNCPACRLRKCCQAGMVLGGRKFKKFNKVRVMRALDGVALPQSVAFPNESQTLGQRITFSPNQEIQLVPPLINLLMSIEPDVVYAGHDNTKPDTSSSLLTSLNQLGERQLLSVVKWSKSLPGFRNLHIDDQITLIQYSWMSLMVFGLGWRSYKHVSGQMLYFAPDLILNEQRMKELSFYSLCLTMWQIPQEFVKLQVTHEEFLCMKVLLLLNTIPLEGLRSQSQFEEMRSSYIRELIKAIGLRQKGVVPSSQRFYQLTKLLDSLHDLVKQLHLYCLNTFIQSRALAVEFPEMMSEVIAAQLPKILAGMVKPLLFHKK

[8] = molecular target: T3, Androgen receptor (Rattus norvegicus) (UniProt P15207); experiment: In vivo relative androgenic activity in Male Sprague-Dawley rats; format: functional, organism-based
T3 sequence (whole entry): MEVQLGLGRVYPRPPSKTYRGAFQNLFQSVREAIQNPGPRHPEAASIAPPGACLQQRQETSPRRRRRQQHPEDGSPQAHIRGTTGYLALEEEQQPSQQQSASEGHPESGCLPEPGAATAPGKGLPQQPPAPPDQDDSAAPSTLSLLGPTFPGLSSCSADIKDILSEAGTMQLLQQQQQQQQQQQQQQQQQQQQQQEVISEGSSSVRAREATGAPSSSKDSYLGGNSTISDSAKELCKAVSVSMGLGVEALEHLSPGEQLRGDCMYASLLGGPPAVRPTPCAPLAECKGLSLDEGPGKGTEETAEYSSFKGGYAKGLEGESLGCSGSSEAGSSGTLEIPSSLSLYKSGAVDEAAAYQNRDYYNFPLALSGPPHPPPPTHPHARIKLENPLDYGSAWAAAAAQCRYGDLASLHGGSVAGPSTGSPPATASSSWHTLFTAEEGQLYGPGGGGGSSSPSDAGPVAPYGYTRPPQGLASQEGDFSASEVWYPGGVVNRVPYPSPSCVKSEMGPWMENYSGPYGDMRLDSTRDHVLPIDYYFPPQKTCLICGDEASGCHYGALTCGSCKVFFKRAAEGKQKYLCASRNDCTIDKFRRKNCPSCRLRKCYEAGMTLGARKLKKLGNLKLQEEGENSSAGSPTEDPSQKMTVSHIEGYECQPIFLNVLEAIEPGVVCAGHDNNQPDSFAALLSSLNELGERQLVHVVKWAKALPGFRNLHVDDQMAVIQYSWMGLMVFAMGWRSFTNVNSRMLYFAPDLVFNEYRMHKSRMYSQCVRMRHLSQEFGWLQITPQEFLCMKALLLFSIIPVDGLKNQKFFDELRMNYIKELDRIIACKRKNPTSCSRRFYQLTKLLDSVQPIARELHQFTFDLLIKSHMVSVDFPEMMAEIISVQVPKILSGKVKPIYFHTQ

[9] = molecular target: T3, Androgen receptor (Rattus norvegicus); experiment: Relative binding affinity against Androgen receptor in Male Sprague-Dawley rats
Procedure, shortened: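 Rat ventral prostate cytosol from 4-8-week-old rats castrated 1 day earlier. Incubated with various competitor concentrations and about 1 nM [3H]DHT or [3H]methyltrienolone for 16-20 h at 0 °C. Bound and free steroid separated by dextran-coated charcoal.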

[10] = molecular target: T1, Mineralocorticoid receptor (Rattus norvegicus); experiment: Agonist activity against Mineralocorticoid receptor was determined after subcutaneous administration in Male Sprague Dawley rats; (+) =positive; format: functional, organism-based; conditions: filed as agonist
[11] = molecular target: T1, Mineralocorticoid receptor (Rattus norvegicus); experiment: Antagonist activity against Mineralocorticoid receptor after oral administration in Male Sprague Dawley rats; (-) = negative; format: functional, organism-based; procedure, shortened: as §2
[12] = molecular target: T1, Mineralocorticoid receptor (Rattus norvegicus); experiment: Antagonist activity against Mineralocorticoid receptor after po administration in Male Sprague Dawley rats; (-) = negative; format: functional, organism-based; procedure, shortened: as §2
[13] = molecular target: T1, Mineralocorticoid receptor (Rattus norvegicus); experiment: Relative anti-mineralocorticoid potency compared to Spironolactone after oral administration; format: functional, organism-based; procedure, shortened: as §2

| SMILES | RBA [1] [%] | Activity [2] | Activity [3] | RBA [5] [%] | RBA [7] [%] | other results |
| --- | --- | --- | --- | --- | --- | --- |
| CC(=O)S[C@@H]1CC2=CC(=O)CC[C@]2(C)[C@H]2CC[C@@]3(C)[C@@H](CC[C@@]34CCC(=O)O4)[C@H]12 | 15 | Antagonist | inactive | 3.2 |  | Activity [4]: Antagonist; RBA (Rattus norvegicus): 2.6% |
| CC12CCC(=O)C=C1C=CC1C2C=CC2(C)C1C1CC1[C@@]21CCC(=O)O1 (some centres undefined) | 320 |  | inactive |  | 210 | RBA [6]: 290% |
| CC12C=CC3C(CCC4CC(=O)CCC43C)C1CCC2O (centres undefined) |  |  |  |  |  | Relative activity [8]: 1; relative binding affinity (RBA) [9]: 81 |
| C[C@]12CC[C@H]3[C@@H](CCC4CC(=O)CC[C@@H]43)[C@@H]1CC[C@@H]2O (some centres undefined) |  |  |  |  |  | Relative activity [8]: 0.1; relative binding affinity (RBA) [9]: 59 |
| CC12CCC(=O)C=C1CCC1C2C=CC2(C)C(O)CCC12 (centres undefined) |  |  |  |  |  | Relative activity [8]: 0.7; relative binding affinity (RBA) [9]: 120 |
| CC12C=CC(=O)C=C1CCC1C2C=CC2(C)C1CC[C@@]21CCC(=O)O1 (some centres undefined) | 71 |  | inactive | 120 |  | Activity [10]: Agonist; RBA (Rattus norvegicus): 7.5% |
| CC12C=CC(=O)C=C1[C@H]1C[C@H]1C1C2C=CC2(C)C1CC[C@@]21CCC(=O)O1 (some centres undefined) | 48 | Antagonist |  | 32 | 1.9 | Activity [11]: inactive; Activity [12]: inactive; Relative potency [13]: 1.31 |
| CC12CCC(=O)C=C1C1CC1C1C2C=CC2(C)C1C1CC1[C@@]21CCC(=O)O1 (some centres undefined) | 760 |  | inactive |  |  | RBA [6]: 300%; RBA (Rattus norvegicus): 540% |
| CC12C=CC(=O)C=C1CCC1C2C=CC2(C)C1C1CC1[C@@]21CCC(=O)O1 (some centres undefined) | 440 |  |  | 220 |  |  |
| CC12C=CC(=O)C=C1C[C@@H](SC(=O)c1ccccc1)C1C2C=CC2(C)C1CC[C@@]21CCC(=O)O1 (some centres undefined) | 37 |  | inactive | 3.7 |  | Activity [10]: Agonist |
| CC(=O)S[C@@H]1CC2=CC(=O)C=CC2(C)C2C=CC3(C)C(CC[C@@]34CCC(=O)O4)C21 (some centres undefined) | 71 | Antagonist | inactive | 23 | 3.9 | Activity [4]: Antagonist; Relative potency [13]: 0.77 |
| C[C@]12CCC(=O)C=C1C=C[C@@H]1[C@@H]2CC[C@@]2(C)[C@H]1CC[C@@]21CCC(=O)O1 | 2.9 | Antagonist |  | 1.7 |  | Activity [11]: inactive |
| CC12CCC(=O)C=C1C[C@@H](SC(=O)c1ccccc1)C1C2C=CC2(C)C1CC[C@@]21CCC(=O)O1 (some centres undefined) | 18 |  | inactive |  |  | RBA [6]: 11%; RBA (Rattus norvegicus): 25% |
| CC(C)(C)C(=O)S[C@@H]1CC2=CC(=O)CCC2(C)C2C=CC3(C)C(CC[C@@]34CCC(=O)O4)C21 (some centres undefined) | 42 | Antagonist |  |  | 38 | RBA [6]: 46% |
| CC(=O)S[C@@H]1CC2=CC(=O)CCC2(C)C2C=CC3(C)C(C4CC4[C@@]34CCC(=O)O4)C21 (some centres undefined) | > 1000 |  | inactive | 370 | 89 |  |
| CC(C)(C)C(=O)S[C@@H]1CC2=CC(=O)C=CC2(C)C2C=CC3(C)C(CC[C@@]34CCC(=O)O4)C21 (some centres undefined) | 530 | Antagonist |  | 1000 | 18 | Activity [4]: Antagonist; Activity [12]: inactive |
| CC12CCC(=O)C=C1CCC1C2C=CC2(C)C1C1CC1[C@@]21CCC(=O)O1 (some centres undefined) | 650 |  |  |  |  | RBA [6]: 310% |

Reference: ChEMBL document CHEMBL1123888, “Aldosterone antagonists. 2. Synthesis and biological activities of 11,12-dehydropregnane derivatives” (J Med Chem, 1987)
